According to ChEMBL document CHEMBL4257483, “Design, synthesis and bioactivities of phenithionate analogues or derivatives for anti-schistosomiasis” (Medchemcomm, 2018):
In brackets after ≈: the same amount, converted by molar mass. Activity calls are given as the source filed them. The calls are words filed in the database; no cut-off is given here.

Columns and labels:
Schistosoma japonicum [1] = test: Antischistosomal activity against Schistosoma japonicum infected in mouse at 25 mg/kg/day, po treated for 5 days measured after day 3 post last dose by ELISA; assay type: functional, organism-based
Method in brief: (§1)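 Male mice (20–22 g) infected via abdominal skin with 120–140 S. japonicum cercariae. From day 35 post-infection, dosed orally once daily for 5 days. Venous blood then clotted and centrifuged 15 min at 3500 rpm. Serum tested by triple dot ELISA and scored by spot colour: brown +++, yellow ++, slight yellow +, colourless –. DMSO blank.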

Schistosoma japonicum [2] = test: Antischistosomal activity against Schistosoma japonicum infected in mouse at 25 mg/kg/day, po treated for 5 days measured after day 5 post last dose by ELISA; assay type: functional, organism-based; method in brief: as §1
Schistosoma japonicum [3] = test: Antischistosomal activity against Schistosoma japonicum infected in mouse at 50 mg/kg/day, po treated for 5 days measured after day 9 post last dose by ELISA; assay type: functional, organism-based; method in brief: as §1
[4] = Lipid/water partition coefficient, log P of the compound; assay type: physicochemical
Schistosoma japonicum [5] = test: Antischistosomal activity against Schistosoma japonicum infected in mouse at 50 mg/kg/day, po treated for 5 days measured after day 5 post last dose by ELISA; assay type: functional, organism-based; method in brief: as §1
Schistosoma japonicum [6] = test: Antischistosomal activity against Schistosoma japonicum infected in mouse at 25 mg/kg/day, po treated for 5 days measured after day 6 post last dose by ELISA; assay type: functional, organism-based; method in brief: as §1
[7] = Acute toxicity in po dosed mouse infected with Schistosoma japonicum treated for 5 days; assay type: organism-based; details: in vivo
Schistosoma japonicum [8] = test: Antischistosomal activity against Schistosoma japonicum infected in mouse at 50 mg/kg/day, po treated for 5 days measured after day 2 post last dose by ELISA; assay type: functional, organism-based; method in brief: as §1
[9] = Dissociation constant, pKa of the compound; assay type: physicochemical
Schistosoma japonicum [10] = test: Antischistosomal activity against Schistosoma japonicum imago derived from infected mouse assessed as reduction in imago viability after 72 hrs; assay type: functional, organism-based
Method in brief: (§2)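 Worms perfused with cold heparinised HBSS from mice infected percutaneously with S. japonicum cercariae: larvae at 15 days post-infection (260–280 cercariae), adults at 35 days (120–140 cercariae). Five male and female worms per well in 10% calf serum RPMI 1640 with penicillin, streptomycin and amphotericin B. Preincubated 4 h at 37 °C, 5% CO2, then compounds added and viability recorded over 72 h. IC50 taken at 50% survival. DMSO blank.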

Schistosoma japonicum [11] = test: Antischistosomal activity against Schistosoma japonicum infected in mouse at 25 mg/kg/day, po treated for 5 days measured after day 1 post last dose by ELISA; assay type: functional, organism-based; method in brief: as §1
Schistosoma japonicum [12] = test: Antischistosomal activity against Schistosoma japonicum imago derived from infected mouse at 20 ug/ml after 72 hrs; assay type: functional, organism-based; method in brief: as §2
Schistosoma japonicum [13] = test: Antischistosomal activity against Schistosoma japonicum infected in mouse at 50 mg/kg/day, po treated for 5 days measured after day 3 post last dose by ELISA; assay type: functional, organism-based; method in brief: as §1
Schistosoma japonicum [14] = test: Antischistosomal activity against Schistosoma japonicum infected in mouse at 25 mg/kg/day, po treated for 5 days measured after day 9 post last dose by ELISA; assay type: functional, organism-based; method in brief: as §1
Schistosoma japonicum [15] = test: Antischistosomal activity against Schistosoma japonicum larva derived from infected mouse assessed as reduction in larva viability after 72 hrs; assay type: functional, organism-based; method in brief: as §2
Schistosoma japonicum [16] = test: Antischistosomal activity against Schistosoma japonicum infected in mouse at 25 mg/kg/day, po treated for 5 days measured after day 2 post last dose by ELISA; assay type: functional, organism-based; method in brief: as §1
Schistosoma japonicum [17] = test: Antischistosomal activity against Schistosoma japonicum infected in mouse at 25 mg/kg/day, po treated for 5 days measured after day 7 post last dose by ELISA; assay type: functional, organism-based; method in brief: as §1
Schistosoma mansoni = test: Antischistosomal activity against Schistosoma mansoni imago derived from infected mouse at 20 ug/ml after 72 hrs; assay type: functional, organism-based
Schistosoma japonicum [18] = test: Antischistosomal activity against Schistosoma japonicum infected in mouse at 50 mg/kg/day, po treated for 5 days measured after day 1 post last dose by ELISA; assay type: functional, organism-based; method in brief: as §1
Schistosoma japonicum [19] = test: Antischistosomal activity against Schistosoma japonicum infected in mouse at 25 mg/kg/day, po treated for 5 days measured after day 4 post last dose by ELISA; assay type: functional, organism-based; method in brief: as §1
Schistosoma japonicum [20] = test: Antischistosomal activity against Schistosoma japonicum infected in mouse at 50 mg/kg/day, po treated for 5 days measured after day 7 post last dose by ELISA; assay type: functional, organism-based; method in brief: as §1
Schistosoma japonicum [21] = test: Antischistosomal activity against Schistosoma japonicum infected in mouse at 25 mg/kg/day, po treated for 5 days measured after day 8 post last dose by ELISA; assay type: functional, organism-based; method in brief: as §1
Schistosoma japonicum [22] = test: Antischistosomal activity against Schistosoma japonicum infected in mouse at 50 mg/kg/day, po treated for 5 days measured after day 4 post last dose by ELISA; assay type: functional, organism-based; method in brief: as §1
Schistosoma haematobium = test: Antischistosomal activity against Schistosoma haematobium imago derived from infected mouse at 20 ug/ml after 72 hrs; assay type: functional, organism-based
Schistosoma japonicum [23] = test: Antischistosomal activity against Schistosoma japonicum infected in mouse at 50 mg/kg/day, po treated for 5 days measured after day 6 post last dose by ELISA; assay type: functional, organism-based; method in brief: as §1
Schistosoma japonicum [24] = test: Antischistosomal activity against Schistosoma japonicum infected in mouse at 50 mg/kg/day, po treated for 5 days measured after day 8 post last dose by ELISA; assay type: functional, organism-based; method in brief: as §1

Oc1ccc(OC(=S)Nc2ccc(Nc3ccc(C(F)(F)F)cc3)cc2)cc1
Activity (Schistosoma japonicum [1]): Active | Activity (Schistosoma japonicum [2]): Active | Activity (Schistosoma japonicum [3]): inactive | logP [4]: 6.04 | Activity (Schistosoma japonicum [5]): inactive | Activity (Schistosoma japonicum [6]): inactive | LD50 at 120 h [7]: > 500 mg/kg | Activity (Schistosoma japonicum [8]): Active | pKa [9]: 9.23 | IC50 (Schistosoma japonicum [10]): 6.68 µg/mL (≈ 16.5 µM) | Activity (Schistosoma japonicum [11]): Active | Activity (Schistosoma japonicum [12]): Active | Activity (Schistosoma japonicum [13]): Active | Activity (Schistosoma japonicum [14]): inactive | IC50 (Schistosoma japonicum [15]): 5.43 µg/mL (≈ 13.4 µM) | Activity (Schistosoma japonicum [16]): Active | Activity (Schistosoma japonicum [17]): inactive | Activity (Schistosoma mansoni): inactive | Activity (Schistosoma japonicum [18]): Active | Activity (Schistosoma japonicum [19]): Active | Activity (Schistosoma japonicum [20]): inactive | Activity (Schistosoma japonicum [21]): inactive | Activity (Schistosoma japonicum [22]): inactive | Activity (Schistosoma haematobium): inactive | Activity (Schistosoma japonicum [23]): inactive | Activity (Schistosoma japonicum [24]): inactive
